Values joined by “and” are separate entries in the source; they are usually repeats but may differ in a detail not shown here. Equal values may be shown once. Active and inactive are the calls of the source.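 The calls were made as follows: active = any dose giving under 70% viability, per first replicate; inactive = the rest.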
Tested on: not listed separately
Assay: HEp-2 cell cytotoxicity, dose response, cytotoxicity control for RSV inhibitor project, CellTiter-Glo luminescence, synthesized compounds, set 11 (AID 540266)
Conditions: HEp-2 cell viability, luminescence (CellTiter-Glo); at 200 µM (top of the series)
Procedure, shortened: (§1)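 Material: uninfected HEp-2 cells; Evaluation: % viability and CC50 from constrained 4-parameter fit; Doses: Eight-concentration twofold dilution series, 0.5% DMSO final; Incubation: compound exposure of cells for 6 days at 37 °C; Medium: DMEM/F12 with FBS; Technique: CellTiter-Glo luminescence; Replicates: each compound concentration tested in triplicate wells.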

Row | Structure (SMILES) | viability
1 | Cc1ccc(Cn2c(=O)n(Cc3ccc(C(=O)Nc4ccncc4)cc3)c(=O)c3ccccc32)cc1 | 84% (inactive)

Tested on: HEp-2 cell viability, luminescence (CellTiter-Glo)
Assay: as above
Conditions: not given
Procedure, shortened: as §1

Row | Structure (SMILES) | CC50
2 | COCCCNC(=O)c1ccc(Cn2c(=O)c3ccccc3n(Cc3ccccc3Br)c2=O)cc1 | 7.99 µM
3 | COCCCNC(=O)c1ccc(Cn2c(=O)c3ccccc3n(Cc3ccc(C(F)(F)F)cc3)c2=O)cc1 | 79.2 µM
4 | Cc1ccc(Cn2c(=O)n(Cc3ccc(C(=O)NC(C)(C)C)cc3)c(=O)c3ccccc32)cc1 | 12.1 µM
5 | COCCCNC(=O)c1ccc(Cn2c(=O)c3ccccc3n(Cc3ccccc3F)c2=O)cc1 | 7.1 µM
6 | COCCCNC(=O)c1ccc(Cn2c(=O)c3ccccc3n(Cc3ccc(C)c(C(F)(F)F)c3)c2=O)cc1 | 71.3 µM
7 | COCCCNC(=O)c1ccc(Cn2c(=O)c3ccccc3n(Cc3cccc(Br)c3)c2=O)cc1 | 3.32 µM
8 | Cc1ccc(Cn2c(=O)n(Cc3ccc(C(=O)NCCCN(C)C)cc3)c(=O)c3ccccc32)cc1 | 15.1 µM
9 | COCCCNC(=O)c1ccc(Cn2c(=O)c3ccccc3n(Cc3ccc([N+](=O)[O-])cc3)c2=O)cc1 | 113 µM
10 | COCCCNC(=O)c1ccc(Cn2c(=O)c3ccccc3n(Cc3ccc(F)cc3)c2=O)cc1 | 7.09 µM
11 | COCCCNC(=O)c1ccc(Cn2c(=O)c3ccccc3n(Cc3ccc(OC)cc3)c2=O)cc1 | 149 µM
12 | Cc1ccc(Cn2c(=O)n(Cc3ccc(C(=O)NCCCOC(C)C)cc3)c(=O)c3ccccc32)cc1 | 19.1 µM
13 | CCOCCCNC(=O)c1ccc(Cn2c(=O)c3ccccc3n(Cc3ccc(C)cc3)c2=O)cc1 | 8.5 µM
14 | Cc1ccc(C)c(NC(=O)[C@@H]2CCCN2S(=O)(=O)c2cccc3cccnc23)c1 | 34.7 µM and 32.9 µM
15 | COCCCNC(=O)c1ccc(Cn2c(=O)c3ccccc3n(Cc3ccc(Br)cc3)c2=O)cc1 | 138 µM

Source: PubChem BioAssay AID540266 (Southern Research Specialized Biocontainment Screening …, 2011)
